# Laboratory results: article PMC5648746 (Clinical Pharmacokinetics, 2017)
# How the values were obtained:
# [1] = Population pharmacokinetic analysis; format: in vivo, human
# How it was run: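 Plasma from 755 adults with advanced haematologic or non-haematologic malignancies given oral (BSA-based or fixed) or IV (BSA-based) doses, weekly (28-day cycle) or twice-weekly (21-day cycle); sampled pre-dose and post-dose. LC-MS/MS with 13C9-labelled internal standard, linear 0.5–500 ng/mL. Three-compartment model, first-order absorption with lag; additive log-scale residual error; stepwise covariate selection, p = 0.01 plus ≥10% variance reduction.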
# [2] = single oral dose of radio-labelled ixazomib, five patients with advanced cancer; cited from earlier work
# [3] = test system: human cDNA-expressed CYP isozymes; conditions: clinically relevant ixazomib concentrations; cited from earlier work
# [4] = Western patients, weekly dose; cited from earlier work
# [5] = cited from earlier work
# [6] = previous population PK analysis, four phase I studies; cited from earlier work
# [7] = test system: patients with multiple myeloma; conditions: ixazomib plus lenalidomide-dexamethasone vs placebo plus lenalidomide-dexamethasone, TOURMALINE-MM1; cited from earlier work
# [8] = Individual predicted exposure; format: in vivo, human; conditions: oral ixazomib; figure value with 95% CI
# [9] = cited from earlier work; remark: listed apart in the source
# [10] = after a high-calorie high-fat meal; cited from earlier work
# [11] = typical (population) parameter estimates
smiles,measurement,setting,value
CC(C)C[C@H](NC(=O)CNC(=O)c1cc(Cl)ccc1Cl)B(O)O [ixazomib],Inter-individual variability on log CL,[1]; % coefficient of variation,44%
same,Inter-individual variability on log F,[1]; % coefficient of variation,73%
same,Inter-individual variability on log V4,[1]; % coefficient of variation,79%
same,Change in V4 at the 5th percentile of BSA relative to median BSA,[1]; BSA 1.5 m^2 vs median 1.87 m^2,−37%
same,Change in V4 at the 95th percentile of BSA relative to median BSA,[1]; BSA 2.25 m^2 vs median 1.87 m^2,+46%
same,Impact of BSA on CL,[1]; BSA had a small effect on V4,did not impact CL
same,Effect of age on ixazomib PK parameters,[1]; age 23–91 years,not found to have a clinically relevant effect
same,Correlation between log CL and log F (random effects),[1]; coefficient of correlation,82%
same,"Impact of BSA on V4 (V4[BSA]), estimate",[1]; covariate coefficient of power function,2.06
same,"Absorption lag time (TLAG), untransformed parameter",[1]; final model,13 min
same,"Absorption rate constant (Ka), untransformed parameter",[1]; final model,0.34 h⁻¹
same,"Volume of the first peripheral compartment (V3), untransformed parameter",[1]; final model,309 L
same,"Volume of the second peripheral compartment (V4), untransformed parameter","[1]; final model, at median BSA",205 L
same,Impact of CrCl and total bilirubin on ixazomib pharmacokinetics,"[1]; mild or moderate renal impairment (CrCl 30–90 mL/min), mild hepatic impairment",neither CrCl nor total bilirubin had any clinically relevant impact
same,"Absorption rate constant (log Ka), estimate","[1]; raw NONMEM estimate, log scale",−1.09
same,"Volume of the first peripheral compartment (log V3), estimate","[1]; raw NONMEM estimate, log scale",5.73
same,"Volume of the second peripheral compartment (log V4), estimate","[1]; raw NONMEM estimate, log scale",5.32
same,Population estimate of steady-state volume of distribution,[1]; [11],527 L
same,"Population estimate of t1/2,γ",[1]; [11],224 h
same,Administered radioactivity excreted in feces,[2],22%
same,Administered radioactivity excreted in urine,[2],62%
same,Contribution of specific CYP isozymes to ixazomib metabolism,[3],no specific CYP isozyme predominantly contributed
same,Maximum tolerated dose,[4],5.5 mg
same,Dose dependence of exposure (AUC),[5],dose-proportional increases in exposure
same,Accumulation ratio for AUC,[5]; once-weekly repeat-dose administration,approximately 2
same,Median time to maximum plasma concentration,"[5]; post-dose, oral",1 h
same,Estimated absolute bioavailability,[6],60%
same,Improvement in progression-free survival,[7],35%
same,"Percent change in mean AUC∞, Asian race relative to White race",[8],35%
same,Decrease in systemic exposure (AUC) of ixazomib with rifampin,[9]; co-administration of strong pleiotropic PXR-mediated inducer rifampin,74%
same,Effect of the strong CYP3A inhibitor clarithromycin on ixazomib pharmacokinetics,[9]; controlled phase I clinical study,absence of an effect
same,Reduction in peak plasma concentration with food,[10],69%
same,Reduction in total systemic exposure (AUC) with food,[10],28%
